The values that follow come from ChEMBL document CHEMBL4229415, “Design, synthesis and biological evaluation of novel series of 2H-benzo[b][1,4]oxazin-3(4H)-one and 2H-benzo[b][1,4]oxazine scaffold derivatives as PI3Kα inhibitors” (Bioorg Med Chem, 2018).

One assay relates to HCT-116. As to the kind of experiment: Antiproliferative activity against human HCT116 cells after 72 hrs by SRB assay. The assay is classed as functional, cell-based. Particulars: HCT-116, 72 h. For orientation: Sulforhodamine B stains cellular protein and so reports cell mass.
In another assay the test system is MDA-MB-231. The assay can be described thus: Antiproliferative activity against human MDA-MB-231 cells after 72 hrs by SRB assay. The assay is classed as functional, cell-based. Particulars: MDA-MB-231, 72 h.
A further assay has as its system SNU-638. As to the kind of experiment: Antiproliferative activity against human SNU638 cells after 72 hrs by SRB assay. The assay is classed as functional, cell-based. To be noted: SNU-638, 72 h.
Assay [1] concerns the target T1, Phosphatidylinositol 4,5-bisphosphate 3-kinase catalytic subunit alpha isoform (Homo sapiens, UniProt P42336). The assay can be described thus: Inhibition of recombinant human PI3K-alpha using PIP2:3PS as substrate preincubated for 15 mins followed by ATP addition measured after 1 hr by ADP-Glo assay. The procedure, abridged: (§1)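 Luminescent ADP-production readout (PI3K-Glo Class I kit). Enzymes p110α/p85α, p110β/p85α, p120γ or p110δ/p85α diluted in reaction buffer with lipid substrate, preincubated with serially diluted compound 15 min at room temperature. ADP-Glo reagent 40 min, then detection reagent 40 min. IC50 by normalized nonlinear dose-response fit.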
In general terms: ADP-Glo first removes unused ATP, then detects ADP through luciferase.

Assay [2] concerns the target Phosphatidylinositol 4,5-bisphosphate 3-kinase catalytic subunit beta isoform (Homo sapiens, UniProt P42338). The assay can be described thus: Inhibition of recombinant human PI3K-beta using PIP2:3PS as substrate preincubated for 15 mins followed by ATP addition measured after 1 hr by ADP-Glo assay. The procedure, abridged:
as §1

The target of assay [3] is Phosphatidylinositol 4,5-bisphosphate 3-kinase catalytic subunit gamma isoform (Homo sapiens, UniProt P48736). The assay can be described thus: Inhibition of recombinant human PI3K-gamma using PIP2:3PS as substrate preincubated for 15 mins followed by ATP addition measured after 1 hr by ADP-Glo assay. The procedure, abridged: as §1
Phosphatidylinositol 4,5-bisphosphate 3-kinase catalytic subunit gamma isoform, sequence (P48736 whole entry, canonical isoform): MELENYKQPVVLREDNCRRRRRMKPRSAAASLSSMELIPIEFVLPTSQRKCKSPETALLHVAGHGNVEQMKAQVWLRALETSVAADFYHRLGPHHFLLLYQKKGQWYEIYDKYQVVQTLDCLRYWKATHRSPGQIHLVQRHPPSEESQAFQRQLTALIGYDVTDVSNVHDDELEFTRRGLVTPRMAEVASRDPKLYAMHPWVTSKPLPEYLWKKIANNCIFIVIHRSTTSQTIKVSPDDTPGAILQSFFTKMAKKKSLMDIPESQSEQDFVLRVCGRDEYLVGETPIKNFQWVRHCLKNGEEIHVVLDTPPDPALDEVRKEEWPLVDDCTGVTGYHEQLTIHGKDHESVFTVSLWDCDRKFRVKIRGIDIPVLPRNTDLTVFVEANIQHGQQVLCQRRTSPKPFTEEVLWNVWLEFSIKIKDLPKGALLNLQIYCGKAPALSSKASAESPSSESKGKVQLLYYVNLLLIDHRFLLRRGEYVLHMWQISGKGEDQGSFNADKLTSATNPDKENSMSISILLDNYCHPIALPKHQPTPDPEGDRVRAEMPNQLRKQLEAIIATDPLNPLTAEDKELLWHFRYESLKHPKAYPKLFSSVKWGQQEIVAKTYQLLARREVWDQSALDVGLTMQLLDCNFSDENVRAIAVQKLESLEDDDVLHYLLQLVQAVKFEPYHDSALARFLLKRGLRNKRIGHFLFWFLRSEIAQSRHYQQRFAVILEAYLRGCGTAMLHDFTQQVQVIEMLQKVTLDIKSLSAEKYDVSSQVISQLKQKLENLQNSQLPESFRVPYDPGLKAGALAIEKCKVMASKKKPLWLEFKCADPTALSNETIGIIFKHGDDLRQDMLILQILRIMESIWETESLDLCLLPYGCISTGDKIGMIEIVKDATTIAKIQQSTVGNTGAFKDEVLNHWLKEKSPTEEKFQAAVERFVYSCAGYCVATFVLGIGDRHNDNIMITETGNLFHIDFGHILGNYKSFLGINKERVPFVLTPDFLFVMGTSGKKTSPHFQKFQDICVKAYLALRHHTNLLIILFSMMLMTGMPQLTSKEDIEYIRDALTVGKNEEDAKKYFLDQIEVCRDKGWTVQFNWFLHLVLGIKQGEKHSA
For assay [4], the species on record is Homo sapiens. The assay can be described thus: Selectivity ratio of IC50 for recombinant human PI3K-beta to IC50 for recombinant human PI3K-alpha. The procedure, abridged:
(§2)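 Ratios derived from isoform IC50 values obtained in the ADP-Glo lipid-kinase assay: each enzyme preincubated 15 min with compound and lipid substrate, reaction started with ATP (250 µM stock), 1 h at room temperature, luminescence read and IC50 fitted by normalized nonlinear regression.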

The species entered for assay [5] is Homo sapiens. As to the kind of experiment: Selectivity ratio of IC50 for recombinant human PI3K-gamma to IC50 for recombinant human PI3K-alpha. The procedure, abridged:
as §2

Another assay concerns MRC5. The assay can be described thus: Antiproliferative activity against human MRC5 cells after 72 hrs by SRB assay. The class given is cell-based. Particulars: MRC5, 72 h. The procedure, abridged:
(§3)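 Normal human cells (MRC5, HUVEC) exposed to graded compound concentrations for 72 h at 37 °C, 5% CO2, fixed with 10% TCA and stained by SRB. IC50 obtained by non-linear regression of percent growth against concentration.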

The next assay deals with HUVEC. As to the kind of experiment: Antiproliferative activity against HUVEC after 72 hrs by SRB assay. The class given is cell-based. Particulars: Homo sapiens. An outline of the steps:
as §3

Assay [6] deals with T2, Phosphatidylinositol 4,5-bisphosphate 3-kinase catalytic subunit delta isoform (Homo sapiens, UniProt O00329).
T2 sequence (O00329 whole entry): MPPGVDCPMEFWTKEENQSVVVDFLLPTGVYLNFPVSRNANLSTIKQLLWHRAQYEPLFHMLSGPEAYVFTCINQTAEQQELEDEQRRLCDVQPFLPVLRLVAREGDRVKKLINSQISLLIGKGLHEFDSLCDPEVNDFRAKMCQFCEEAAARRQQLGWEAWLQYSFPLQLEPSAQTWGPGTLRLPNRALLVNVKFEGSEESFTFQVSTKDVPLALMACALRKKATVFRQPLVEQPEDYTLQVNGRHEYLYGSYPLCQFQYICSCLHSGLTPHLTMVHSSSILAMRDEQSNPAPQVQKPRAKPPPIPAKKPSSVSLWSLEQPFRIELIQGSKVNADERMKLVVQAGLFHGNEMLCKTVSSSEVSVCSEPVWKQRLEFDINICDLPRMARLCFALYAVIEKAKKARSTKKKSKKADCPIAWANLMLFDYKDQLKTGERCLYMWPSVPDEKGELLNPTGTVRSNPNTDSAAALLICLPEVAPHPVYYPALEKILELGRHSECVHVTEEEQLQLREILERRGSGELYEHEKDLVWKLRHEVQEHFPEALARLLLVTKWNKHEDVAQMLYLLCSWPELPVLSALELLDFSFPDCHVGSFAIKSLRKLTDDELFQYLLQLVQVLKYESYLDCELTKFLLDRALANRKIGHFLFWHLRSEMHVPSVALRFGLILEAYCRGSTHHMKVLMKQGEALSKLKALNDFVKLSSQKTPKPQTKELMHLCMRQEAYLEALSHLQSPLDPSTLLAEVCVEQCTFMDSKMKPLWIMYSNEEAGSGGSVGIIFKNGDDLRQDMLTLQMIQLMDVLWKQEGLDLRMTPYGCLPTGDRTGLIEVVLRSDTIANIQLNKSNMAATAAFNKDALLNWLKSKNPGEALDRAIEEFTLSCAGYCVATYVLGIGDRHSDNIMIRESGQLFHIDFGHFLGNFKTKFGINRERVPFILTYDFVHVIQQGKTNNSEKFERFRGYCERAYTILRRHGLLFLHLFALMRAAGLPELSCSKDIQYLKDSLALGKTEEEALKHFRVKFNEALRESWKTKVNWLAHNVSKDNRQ
The assay can be described thus: Inhibition of recombinant human PI3K-delta using PIP2:3PS as substrate preincubated for 15 mins followed by ATP addition measured after 1 hr by ADP-Glo assay. The procedure, abridged: as §1

For assay [7], the species on record is Homo sapiens. The assay can be described thus: Selectivity ratio of IC50 for recombinant human PI3K-delta to IC50 for recombinant human PI3K-alpha. An outline of the steps: as §2
Assay [8] deals with T1, Phosphatidylinositol 4,5-bisphosphate 3-kinase catalytic subunit alpha isoform. The assay can be described thus: Inhibition of PI3K-alpha in human HCT116 cells assessed as reduction in Akt phosphorylation at Thr-308 residue by Western blot analysis. The assay is classed as cell-based. An outline of the steps:
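Equal protein amounts separated by 10% SDS-PAGE, transferred to PVDF, probed with the indicated antibodies; β-actin as internal control.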

T1 sequence (P42336 whole entry, canonical isoform): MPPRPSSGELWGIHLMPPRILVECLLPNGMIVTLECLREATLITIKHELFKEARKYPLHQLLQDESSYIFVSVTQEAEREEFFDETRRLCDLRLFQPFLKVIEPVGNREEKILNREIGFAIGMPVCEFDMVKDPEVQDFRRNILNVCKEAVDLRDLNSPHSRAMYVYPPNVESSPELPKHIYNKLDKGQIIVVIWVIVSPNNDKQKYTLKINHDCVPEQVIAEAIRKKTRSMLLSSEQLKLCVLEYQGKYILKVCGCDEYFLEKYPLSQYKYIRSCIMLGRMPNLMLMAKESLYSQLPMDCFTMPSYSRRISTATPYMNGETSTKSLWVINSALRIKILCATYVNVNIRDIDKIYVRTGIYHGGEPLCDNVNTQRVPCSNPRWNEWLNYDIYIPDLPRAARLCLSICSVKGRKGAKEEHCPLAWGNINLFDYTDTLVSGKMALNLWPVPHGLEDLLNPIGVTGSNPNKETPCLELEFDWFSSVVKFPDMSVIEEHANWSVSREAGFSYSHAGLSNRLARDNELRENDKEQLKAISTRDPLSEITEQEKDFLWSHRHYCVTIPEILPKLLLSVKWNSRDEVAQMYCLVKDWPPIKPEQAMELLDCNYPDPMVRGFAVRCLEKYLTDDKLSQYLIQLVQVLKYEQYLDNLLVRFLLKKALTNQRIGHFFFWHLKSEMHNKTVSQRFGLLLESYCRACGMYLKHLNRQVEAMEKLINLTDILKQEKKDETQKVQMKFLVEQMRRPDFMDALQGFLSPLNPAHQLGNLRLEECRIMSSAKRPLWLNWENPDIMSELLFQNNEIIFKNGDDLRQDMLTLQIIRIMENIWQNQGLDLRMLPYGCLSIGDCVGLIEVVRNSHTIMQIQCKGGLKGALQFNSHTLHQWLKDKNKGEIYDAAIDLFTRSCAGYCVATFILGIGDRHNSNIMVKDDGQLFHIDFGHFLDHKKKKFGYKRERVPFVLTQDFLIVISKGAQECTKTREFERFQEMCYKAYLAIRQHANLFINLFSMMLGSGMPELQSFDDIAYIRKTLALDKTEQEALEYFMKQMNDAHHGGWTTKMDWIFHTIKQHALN
Phosphatidylinositol 4,5-bisphosphate 3-kinase catalytic subunit beta isoform, sequence (P42338 whole entry, canonical isoform): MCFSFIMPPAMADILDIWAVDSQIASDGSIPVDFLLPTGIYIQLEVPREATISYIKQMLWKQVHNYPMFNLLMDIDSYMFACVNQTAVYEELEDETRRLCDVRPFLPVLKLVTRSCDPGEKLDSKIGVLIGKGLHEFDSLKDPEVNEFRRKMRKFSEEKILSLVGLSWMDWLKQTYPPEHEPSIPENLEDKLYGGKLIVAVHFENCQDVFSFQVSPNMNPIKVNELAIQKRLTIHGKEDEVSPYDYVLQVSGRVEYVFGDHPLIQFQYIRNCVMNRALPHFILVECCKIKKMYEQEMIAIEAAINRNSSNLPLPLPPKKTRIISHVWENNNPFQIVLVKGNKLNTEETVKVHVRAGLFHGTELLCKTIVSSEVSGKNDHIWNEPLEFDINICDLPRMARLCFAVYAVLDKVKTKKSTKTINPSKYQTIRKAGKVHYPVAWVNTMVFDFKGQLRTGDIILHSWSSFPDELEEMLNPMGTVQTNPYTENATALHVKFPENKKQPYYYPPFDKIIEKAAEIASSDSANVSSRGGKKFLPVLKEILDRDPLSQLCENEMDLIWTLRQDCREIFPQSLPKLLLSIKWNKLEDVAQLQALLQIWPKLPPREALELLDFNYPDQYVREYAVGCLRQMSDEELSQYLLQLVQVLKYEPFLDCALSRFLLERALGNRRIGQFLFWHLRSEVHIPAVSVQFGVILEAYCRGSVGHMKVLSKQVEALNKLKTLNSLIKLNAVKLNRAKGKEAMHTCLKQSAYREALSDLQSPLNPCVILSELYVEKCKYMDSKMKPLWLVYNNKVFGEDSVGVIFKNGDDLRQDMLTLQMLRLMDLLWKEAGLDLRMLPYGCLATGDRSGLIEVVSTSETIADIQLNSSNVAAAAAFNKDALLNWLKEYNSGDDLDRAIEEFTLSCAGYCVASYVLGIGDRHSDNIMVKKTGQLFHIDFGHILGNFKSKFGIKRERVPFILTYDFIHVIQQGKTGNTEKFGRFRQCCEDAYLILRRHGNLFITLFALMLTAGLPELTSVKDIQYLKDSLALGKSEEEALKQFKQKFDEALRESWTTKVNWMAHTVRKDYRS

One may read the IC50 as the concentration that gives 50% inhibition. Regarding `CCCCS(=O)(=O)Nc1cc(-c2ccc3c(c2)N(CCCn2ccccc2=O)C(=O)CO3)cnc1OC`, the IC50 is 42.6 µM in the assay on HCT-116, 47.9 µM with MDA-MB-231 and 44.3 µM in the assay on SNU-638.
In the same order, the values of `COc1ncc(-c2ccc3c(c2)N(CCC(=O)N2CCOCC2)C(=O)CO3)cc1NS(=O)(=O)c1ccc(F)cc1F` are 3.18 µM, 3.26 µM and 5.77 µM.
In the same order, the values of `CCCCS(=O)(=O)Nc1cc(-c2ccc3c(c2)N(CCCN(CC)CC)C(=O)CO3)cnc1OC` are 14.6 µM, 13.8 µM and 17.6 µM.
For `Cn1c(=O)n(-c2ccc(C(C)(C)C#N)cc2)c2c3cc(-c4cnc5ccccc5c4)ccc3ncc21` [DACTOLISIB], the midpoint of inhibition in the assay on MDA-MB-231, the IC50, lay at 0.56 µM.
For `CCCCS(=O)(=O)Nc1cc(-c2ccc3c(c2)N(CCCN(C)C)C(=O)CO3)cnc1OC`, the half-inhibitory concentration (IC50) came to 8.43 µM in the assay on HCT-116, 9.35 µM in the assay on MDA-MB-231 and 8.97 µM with SNU-638.
In the same order, the values of `COc1ncc(-c2ccc3c(c2)N(Cc2ccncc2)C(=O)CO3)cc1NS(=O)(=O)c1ccc(F)cc1F` are 2.22 µM, 5.49 µM and 6.96 µM.
With `COc1ncc(-c2ccc3c(c2)N(Cc2ccc(F)cc2)C(=O)CO3)cc1NS(=O)(=O)c1ccc(F)cc1F`, the values for the IC50 in the assay with HCT-116, in the assay on MDA-MB-231 and with SNU-638 were 1.24 µM, 4.98 µM and 7.84 µM, respectively.
In the same order, the values of `CCCCS(=O)(=O)Nc1cc(-c2ccc3c(c2)N(CCCn2cccn2)C(=O)CO3)cnc1OC` are 33.6 µM, 37.9 µM and 36.2 µM.
In the same order, the values of `CCCCS(=O)(=O)Nc1cc(-c2ccc3c(c2)N(CCC(=O)N2CCOCC2)C(=O)CO3)cnc1OC` are 23.5 µM, 43.8 µM and 41.9 µM.
For `CCCCS(=O)(=O)Nc1cc(-c2ccc3c(c2)N(CCN2CCOCC2)C(=O)CO3)cnc1OC` the same measures were 15.8 µM, 19.5 µM and 20.4 µM.
Regarding `COc1ncc(-c2ccc3c(c2)N(CCCn2ccccc2=O)C(=O)CO3)cc1NS(=O)(=O)c1ccc(F)cc1F`, the IC50 in the assay with HCT-116 was 4.23 µM; with MDA-MB-231, 12.4 µM; in the assay with SNU-638, 6.76 µM.
Consider `CCOC(=O)CN1CCN(C2=Nc3cc(-c4cnc(OC)c(NS(=O)(=O)c5ccc(F)cc5F)c4)ccc3OC2)CC1`, for which the IC50 was 14.5 µM in the assay on HCT-116, 17.2 µM in the assay with MDA-MB-231 and 21.4 µM in the assay on SNU-638.
Take `COc1ncc(-c2ccc3c(c2)N=C(N2CCN(CCCO)CC2)CO3)cc1NS(=O)(=O)c1ccc(F)cc1F`: the IC50 is 3.26 µM with HCT-116, 4.78 µM in the assay with MDA-MB-231 and 4.97 µM in the assay with SNU-638.
In the same order, the values of `CCCCS(=O)(=O)Nc1cc(-c2ccc3c(c2)N(CCCn2ccnc2)C(=O)CO3)cnc1OC` are 32.9 µM, 40.4 µM and 32.7 µM.
In the case of `COC(=O)CCN1CCN(C2=Nc3cc(-c4cnc(OC)c(NS(=O)(=O)c5ccc(F)cc5F)c4)ccc3OC2)CC1`, the IC50 with HCT-116 turned out to be 18.6 µM; in the assay on MDA-MB-231 it was 22.8 µM; with SNU-638, 24.9 µM.
In the same order, the values of `CCCCS(=O)(=O)Nc1cc(-c2ccc3c(c2)N(Cc2ccncc2)C(=O)CO3)cnc1OC` are 41.4 µM, 37.9 µM and 46.5 µM.
In the same order, the values of `COc1ncc(-c2ccc3c(c2)N(CCN2CCOCC2)C(=O)CO3)cc1NS(=O)(=O)c1ccc(F)cc1F` are 2.4 µM, 1.82 µM and 2.38 µM.
For `COc1ncc(-c2ccc3c(c2)N=C(N2CCN(CCO)CC2)CO3)cc1NS(=O)(=O)c1ccc(F)cc1F` the same measures were 6.18 µM, 8.26 µM and 7.39 µM.
As for `COc1ncc(-c2ccc3c(c2)N(CCCN2CCOCC2)C(=O)CO3)cc1NS(=O)(=O)c1ccc(F)cc1F`, the IC50 in assay [1] is 0.0267 µM; in assay [2], 0.382 µM; in assay [3], 0.185 µM; in the assay with HCT-116 it was 0.58 µM; with MDA-MB-231 it was 0.49 µM; in the assay on SNU-638, 0.52 µM. Moreover, the results for the IC50 (in the assay with MRC5; in the assay with HUVEC; in assay [6]) were 32.8 µM, 15.6 µM and 0.425 µM, respectively. Also, the Ratio IC50 in the assay filed under Homo sapiens [4] worked out at 14.3; in the assay filed under Homo sapiens [5], 7; in the assay filed under Homo sapiens [7] it was 15.9. Moreover, the inhibition entry in [8] was “Dose-dependent effect”.
Turning to `CCCCS(=O)(=O)Nc1cc(-c2ccc3c(c2)N(CCCN2CCOCC2)C(=O)CO3)cnc1OC`, the IC50 in the assay on HCT-116 amounted to 4.62 µM; in the assay with MDA-MB-231, 4.23 µM; in the assay on SNU-638, 5.01 µM.
